This note sets out measurements from ChEMBL document CHEMBL1149207, “Non-nucleoside inhibitors of the hepatitis C virus NS5B polymerase: discovery of benzimidazole 5-carboxylic amide derivatives with low-nanomolar potency” (Bioorg Med Chem Lett, 2004).

For this assay, the target named is RNA-directed RNA polymerase (Hepacivirus hominis, UniProt O39930). As to the kind of experiment: Concentration required for inhibiting hepatitis C virus NS5B RNA polymerase activity. Summed up: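 HCV NS5B polymerase IC50; each value is the mean of at least duplicate experiments, run on two separate weighings of compound.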
RNA-directed RNA polymerase, sequence (O39930 whole entry): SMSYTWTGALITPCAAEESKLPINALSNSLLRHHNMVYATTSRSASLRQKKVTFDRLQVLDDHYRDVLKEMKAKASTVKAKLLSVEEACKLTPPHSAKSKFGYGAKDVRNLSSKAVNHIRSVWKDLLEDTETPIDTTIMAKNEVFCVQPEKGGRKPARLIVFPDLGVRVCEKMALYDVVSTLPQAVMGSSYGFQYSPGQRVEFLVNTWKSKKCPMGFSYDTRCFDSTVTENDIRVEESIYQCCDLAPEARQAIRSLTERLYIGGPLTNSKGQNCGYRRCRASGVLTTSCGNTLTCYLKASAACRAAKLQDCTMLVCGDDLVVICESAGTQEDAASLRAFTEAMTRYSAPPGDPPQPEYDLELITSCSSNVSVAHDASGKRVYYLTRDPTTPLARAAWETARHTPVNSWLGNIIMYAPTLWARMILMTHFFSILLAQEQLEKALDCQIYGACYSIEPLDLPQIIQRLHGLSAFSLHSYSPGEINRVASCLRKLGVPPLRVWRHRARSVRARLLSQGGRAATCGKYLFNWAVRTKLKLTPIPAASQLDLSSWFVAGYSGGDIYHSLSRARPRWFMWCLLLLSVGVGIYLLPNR
`O=C(N[C@@H](Cc1c[nH]c2ccccc12)C(=O)O)c1ccc2c(c1)nc(-c1ccccn1)n2C1CCCCC1` showed an IC50 of 1900 nM.

With `O=C(O)C(=O)Nc1ccc2[nH]cc(C[C@H](NC(=O)c3ccc4c(c3)nc(-c3ccoc3)n4C3CCCCC3)C(=O)O)c2c1`, the IC50 was 8 nM.

In turn, `COc1ccc([C@H](C)NC(=O)c2ccc3c(c2)nc(-c2ccccn2)n3C2CCCCC2)cc1OC` displayed a 50% inhibitory concentration (IC50) of 12000 nM. This IC50 lies about 1500-fold higher than the previous one.

`Cc1ccc2[nH]cc(C[C@H](NC(=O)c3ccc4c(c3)nc(-c3ccoc3)n4C3CCCCC3)C(=O)O)c2c1` yielded a concentration for half-maximal inhibition (IC50) of 2200 nM.

The compound `O=C(N[C@@H](Cc1ccc(O)cc1)C(=O)O)c1ccc2c(c1)nc(-c1ccoc1)n2C1CCCCC1` yielded a half-inhibitory concentration (IC50) of 400 nM.

The compound `CC(=O)Nc1ccc2[nH]cc(C[C@H](NC(=O)c3ccc4c(c3)nc(-c3ccoc3)n4C3CCCCC3)C(=O)O)c2c1` displayed an IC50 of 60 nM.

`Nc1ccc2[nH]cc(C[C@H](NC(=O)c3ccc4c(c3)nc(-c3ccoc3)n4C3CCCCC3)C(=O)O)c2c1` gave a half-maximal inhibitory concentration (IC50) of 90 nM. This IC50 is about 1.5-fold higher than that of the compound before.

The compound `COc1ccc([C@H](NC(=O)c2ccc3c(c2)nc(-c2ccccn2)n3C2CCCCC2)C(=O)O)cc1OC` gave an IC50 of 2000 nM.

For the compound `O=C(N[C@@H](Cc1c[nH]c2ccc(F)cc12)C(=O)O)c1ccc2c(c1)nc(-c1ccoc1)n2C1CCCCC1`, the midpoint of inhibition, the IC50, lay at 2900 nM.

`O=C(O)c1ccc2[nH]cc(C[C@H](NC(=O)c3ccc4c(c3)nc(-c3ccoc3)n4C3CCCCC3)C(=O)O)c2c1` came in with an IC50 of 20 nM.

For the compound `Cn1cc(C[C@@H](NC(=O)c2ccc3c(c2)nc(-c2ccoc2)n3C2CCCCC2)C(=O)O)c2cc(O)ccc21`, inhibition was half-maximal at 160 nM (IC50).

In turn, `CS(=O)(=O)Nc1ccc2[nH]cc(C[C@H](NC(=O)c3ccc4c(c3)nc(-c3ccoc3)n4C3CCCCC3)C(=O)O)c2c1` gave an IC50 of 120 nM.

`COc1ccc([C@H](NC(=O)c2ccc3c(c2)nc(-c2ccoc2)n3C2CCCCC2)C(=O)O)cc1OC`: the IC50 was 400 nM.

Consider `O=C(N[C@@H](Cc1ccccc1)C(=O)O)c1ccc2c(c1)nc(-c1ccccn1)n2C1CCCCC1`, for which the concentration for half-maximal inhibition (IC50) was 7000 nM.

For the compound `O=C(N[C@@H](Cc1c[nH]c2ccccc12)C(=O)O)c1ccc2c(c1)nc(-c1ccoc1)n2C1CCCCC1`, the midpoint of inhibition, the IC50, lay at 400 nM. This IC50 is about 18-fold lower than that of the compound before.

With `O=C(N[C@@H](Cc1ccccc1)C(=O)O)c1ccc2c(c1)nc(-c1ccoc1)n2C1CCCCC1`, 4000 nM corresponded to half-maximal inhibition (IC50).

Compound `O=C(O)COc1ccc2[nH]cc(C[C@H](NC(=O)c3ccc4c(c3)nc(-c3ccoc3)n4C3CCCCC3)C(=O)O)c2c1` returned an IC50 of 19 nM.

`O=C(N[C@@H](Cc1c[nH]c2ccc(C3N=NN=N3)cc12)C(=O)O)c1ccc2c(c1)nc(-c1ccoc1)n2C1CCCCC1` came in with an IC50 of 15 nM.

For the compound `O=C(N[C@@H](Cc1c[nH]c2ccc([N+](=O)[O-])cc12)C(=O)O)c1ccc2c(c1)nc(-c1ccoc1)n2C1CCCCC1`, half-maximal inhibition (IC50) required 2000 nM.

`COc1ccc(CNC(=O)c2ccc3c(c2)nc(-c2ccccn2)n3C2CCCCC2)cc1OC`: the IC50 came to 7000 nM.

As for `O=C(N[C@@H](Cc1c[nH]c2ccc(O)cc12)C(=O)O)c1ccc2c(c1)nc(-c1ccoc1)n2C1CCCCC1`, the 50% inhibitory concentration (IC50) worked out at 50 nM.

Compound `O=C(N[C@H](Cc1c[nH]c2ccc(O)cc12)C(=O)O)c1ccc2c(c1)nc(-c1ccoc1)n2C1CCCCC1` yielded an IC50 of 700 nM.

Take `O=C(N[C@@H](Cc1c[nH]c2ccc(O)cc12)C(=O)O)c1ccc2c(c1)nc(-c1ccccn1)n2C1CCCCC1`: the IC50 amounted to 140 nM. Against the preceding compound, the IC50 is about 5-fold lower.

`Cc1[nH]c2ccc(O)cc2c1C[C@H](NC(=O)c1ccc2c(c1)nc(-c1ccoc1)n2C1CCCCC1)C(=O)O` came in with an IC50 of 460 nM.

As for `O=C(N[C@@H](Cc1ccc(O)cc1)C(=O)O)c1ccc2c(c1)nc(-c1ccccn1)n2C1CCCCC1`, the midpoint of inhibition, the IC50, lay at 1500 nM.

`O=C(N[C@@H](Cc1c[nH]c2ccc(NS(=O)(=O)C(F)(F)F)cc12)C(=O)O)c1ccc2c(c1)nc(-c1ccoc1)n2C1CCCCC1` yielded a half-maximal inhibitory concentration (IC50) of 150 nM.

`CC(C)(Oc1ccc2[nH]cc(C[C@H](NC(=O)c3ccc4c(c3)nc(-c3ccoc3)n4C3CCCCC3)C(=O)O)c2c1)C(=O)O`: the midpoint of inhibition, the IC50, lay at 100 nM.

As for `COc1ccc2[nH]cc(C[C@H](NC(=O)c3ccc4c(c3)nc(-c3ccoc3)n4C3CCCCC3)C(=O)O)c2c1`, the half-inhibitory concentration (IC50) stood at 400 nM. This IC50 is about 4-fold higher than that of the compound before.

As to `NC(=O)c1ccc2[nH]cc(C[C@H](NC(=O)c3ccc4c(c3)nc(-c3ccoc3)n4C3CCCCC3)C(=O)O)c2c1`, the IC50 was 37 nM.

In the case of `COc1ccc([C@@H](C)NC(=O)c2ccc3c(c2)nc(-c2ccccn2)n3C2CCCCC2)cc1OC`, it took 3000 nM to reach half-maximal inhibition (IC50).

As for `O=C(NCCc1c[nH]c2ccc(O)cc12)c1ccc2c(c1)nc(-c1ccoc1)n2C1CCCCC1`, 1500 nM corresponded to half-maximal inhibition (IC50).

In general, IC50 refers to the concentration needed to halve the response being measured.
